Experimental data reported in ChEMBL document CHEMBL5058577, “EUbOPEN Chemogenomics Library 2 (Multiplex)” (2022).

Tested on: HEK-293T
Assay: Multiplex assay against HEK293T
Assay type: toxicity, cell-based
Settings: human
Method in brief: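 Hoechst33342, BioTracker Green Microtubule Cytoskeleton Dye, MitoTracker Red and Annexin V Alexa Fluor 680 were added to live cells at seeding, and imaging on a CQ1 microscope at 37°C and 5% CO2 followed compound addition. Gating by CellPathfinder machine learning separated cells into Hoechst high-intensity objects or normal cells, then normal cells into healthy, pyknosed or fragmented nuclei, then pyknosed cells into mitotic or apoptotic. Per cents of healthy-nucleus cells are reported for the tubulin, mitochondrial-mass and membrane-permeability phenotypes.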

[1] = 12 h, 1 µM, compound concentration 1 uM, replicate 1
[2] = 12 h, 1 µM, compound concentration 1 uM, replicate 2
[3] = 12 h, 10 µM, compound concentration 10 uM, replicate 1
[4] = 12 h, 10 µM, compound concentration 10 uM, replicate 2
[5] = 24 h, 1 µM, compound concentration 1 uM, replicate 1
[6] = 24 h, 1 µM, compound concentration 1 uM, replicate 2
[7] = 24 h, 10 µM, compound concentration 10 uM, replicate 1
[8] = 24 h, 10 µM, compound concentration 10 uM, replicate 2
[9] = 48 h, 1 µM, compound concentration 1 uM, replicate 1
[10] = 48 h, 1 µM, compound concentration 1 uM, replicate 2
[11] = 48 h, 10 µM, compound concentration 10 uM, replicate 1
[12] = 48 h, 10 µM, compound concentration 10 uM, replicate 2

CC(C)(C)c1cc(NC(=O)Nc2ccc(-c3cn4c(n3)sc3cc(OCCN5CCOCC5)ccc34)cc2)no1 [QUIZARTINIB]
Population Apoptotic (%) [1]: 27% | Population Fragmented Nuclei (%) [1]: 5% | Population Healthy Nuclei (%) [1]: 83% | Population Hoechst High Intensity Objects (%) [1]: 10% | Population Membrane Permeable-Phenotype (%) [1]: 0% | Population Mitochondria Different-Phenotype (%) [1]: 40% | Population Mitotic Cells (%) [1]: 72% | Population Normal (%) [1]: 89% | Population Pyknosed Nuclei (%) [1]: 11% | Population Tubulin-Different-Phenotype (%) [1]: 35% | Total Cell Count [1]: 377 | Population Apoptotic (%) [2]: 34% | Population Healthy Nuclei (%) [2]: 80% | Population Hoechst High Intensity Objects (%) [2]: 6% | Population Mitochondria Different-Phenotype (%) [2]: 58% | Population Mitotic Cells (%) [2]: 65% | Population Normal (%) [2]: 93% | Population Pyknosed Nuclei (%) [2]: 14% | Population Tubulin-Different-Phenotype (%) [2]: 26% | Total Cell Count [2]: 345 | Population Apoptotic (%) [3]: 53% | Population Fragmented Nuclei (%) [3]: 7% | Population Healthy Nuclei (%) [3]: 71% | Population Hoechst High Intensity Objects (%) [3]: 23% | Population Membrane Permeable-Phenotype (%) [3]: 0% | Population Mitochondria Different-Phenotype (%) [3]: 78% | Population Mitotic Cells (%) [3]: 46% | Population Normal (%) [3]: 76% | Population Pyknosed Nuclei (%) [3]: 21% | Population Tubulin-Different-Phenotype (%) [3]: 68% | Total Cell Count [3]: 324 | Population Apoptotic (%) [4]: 73% | Population Hoechst High Intensity Objects (%) [4]: 12% | Population Mitochondria Different-Phenotype (%) [4]: 81% | Population Mitotic Cells (%) [4]: 26% | Population Normal (%) [4]: 87% | Population Tubulin-Different-Phenotype (%) [4]: 63% | Total Cell Count [4]: 293 | Population Apoptotic (%) [5]: 41% | Population Fragmented Nuclei (%) [5]: 7% | Population Healthy Nuclei (%) [5]: 84% | Population Hoechst High Intensity Objects (%) [5]: 6% | Population Membrane Permeable-Phenotype (%) [5]: 0% | Population Mitochondria Different-Phenotype (%) [5]: 26% | Population Mitotic Cells (%) [5]: 58% | Population Normal (%) [5]: 93% | Population Pyknosed Nuclei (%) [5]: 7% | Population Tubulin-Different-Phenotype (%) [5]: 21% | Total Cell Count [5]: 491 | Population Apoptotic (%) [6]: 38% | Population Fragmented Nuclei (%) [6]: 5% | Population Hoechst High Intensity Objects (%) [6]: 4% | Population Mitochondria Different-Phenotype (%) [6]: 40% | Population Mitotic Cells (%) [6]: 61% | Population Normal (%) [6]: 95% | Population Pyknosed Nuclei (%) [6]: 10% | Population Tubulin-Different-Phenotype (%) [6]: 17% | Total Cell Count [6]: 440 | Population Apoptotic (%) [7]: 62% | Population Fragmented Nuclei (%) [7]: 8% | Population Healthy Nuclei (%) [7]: 79% | Population Hoechst High Intensity Objects (%) [7]: 16% | Population Membrane Permeable-Phenotype (%) [7]: 0% | Population Mitochondria Different-Phenotype (%) [7]: 63% | Population Mitotic Cells (%) [7]: 37% | Population Normal (%) [7]: 83% | Population Pyknosed Nuclei (%) [7]: 12% | Population Tubulin-Different-Phenotype (%) [7]: 57% | Total Cell Count [7]: 413 | Population Apoptotic (%) [8]: 69% | Population Fragmented Nuclei (%) [8]: 9% | Population Healthy Nuclei (%) [8]: 78% | Population Hoechst High Intensity Objects (%) [8]: 9% | Population Mitochondria Different-Phenotype (%) [8]: 75% | Population Mitotic Cells (%) [8]: 30% | Population Normal (%) [8]: 90% | Population Pyknosed Nuclei (%) [8]: 11% | Population Tubulin-Different-Phenotype (%) [8]: 50% | Total Cell Count [8]: 321 | Population Apoptotic (%) [9]: 21% | Population Fragmented Nuclei (%) [9]: 12% | Population Healthy Nuclei (%) [9]: 80% | Population Hoechst High Intensity Objects (%) [9]: 3% | Population Membrane Permeable-Phenotype (%) [9]: 2% | Population Mitochondria Different-Phenotype (%) [9]: 11% | Population Mitotic Cells (%) [9]: 78% | Population Normal (%) [9]: 96% | Population Pyknosed Nuclei (%) [9]: 6% | Population Tubulin-Different-Phenotype (%) [9]: 15% | Total Cell Count [9]: 851 | Population Fragmented Nuclei (%) [10]: 10% | Population Healthy Nuclei (%) [10]: 82% | Population Hoechst High Intensity Objects (%) [10]: 2% | Population Membrane Permeable-Phenotype (%) [10]: 0% | Population Mitochondria Different-Phenotype (%) [10]: 24% | Population Normal (%) [10]: 97% | Population Tubulin-Different-Phenotype (%) [10]: 18% | Total Cell Count [10]: 566 | Population Apoptotic (%) [11]: 57% | Population Fragmented Nuclei (%) [11]: 9% | Population Healthy Nuclei (%) [11]: 77% | Population Hoechst High Intensity Objects (%) [11]: 9% | Population Membrane Permeable-Phenotype (%) [11]: 1% | Population Mitochondria Different-Phenotype (%) [11]: 40% | Population Mitotic Cells (%) [11]: 42% | Population Normal (%) [11]: 90% | Population Pyknosed Nuclei (%) [11]: 12% | Population Tubulin-Different-Phenotype (%) [11]: 35% | Total Cell Count [11]: 583 | Population Apoptotic (%) [12]: 58% | Population Fragmented Nuclei (%) [12]: 11% | Population Healthy Nuclei (%) [12]: 73% | Population Hoechst High Intensity Objects (%) [12]: 12% | Population Membrane Permeable-Phenotype (%) [12]: 0% | Population Mitochondria Different-Phenotype (%) [12]: 59% | Population Mitotic Cells (%) [12]: 41% | Population Normal (%) [12]: 87% | Population Pyknosed Nuclei (%) [12]: 14% | Population Tubulin-Different-Phenotype (%) [12]: 37% | Total Cell Count [12]: 392
